Screens from PubChem.
Hits are enriched below; roughly 2% of the tested compounds scored in any of these assays.
TNF necrop inh: inhibitors of TNF-alpha induced necroptosis in Jurkat FADD-/- cells; activation (protection from cell death), % at 10 µM; 220,000 compounds, 0.068% hits; Jurkat FADD-/- TNF necroptosis rescue, ATP luminescence, 24 h; 0 = TNF only, 100 = no-TNF cells;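 active = activation, meaning protection from cell death, of at least 50% relative to plate controls; inactive = activation below 50%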;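 note: necroptosis triggered by 40 ng/mL TNF-alpha added together with compound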
Tb hexokinase: blocks Trypanosoma brucei hexokinase 1 activity | recombinant TbHK1, G6PDH-coupled NADH A340 | inhibition, % at 10 µM | 220,000 compounds, 0.11% hits | AID 1430;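 active = inhibition of 50% or more in the single-dose primary screen; inactive = inhibition below 50%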
PfM18AAP inh: PfM18AAP enzyme inhibition; recombinant PfM18AAP, H-Glu-NHMec fluorogenic cleavage; inhibition, % at 7.35 µM; 290,000 compounds, 1.2% hits;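 active = inhibition above the campaign mean inhibition over all tested compounds plus 3 SD, cut at about 28% in these data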;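 note: 0% = plate median of test compound wells and 100% = 2 mM ZnCl2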
Hep lipid drop: modulators of hepatic lipid droplet formation; AML12 mouse hepatocytes, oleate lipid droplets, BODIPY imaging; inhibition, % at 6.5 µM; 240,000 compounds, 0.4% hits;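 active = lipid droplet intensity inhibited by at least 50%, with more than 500 cells counted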
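System: AML12 hepatocytes (mouse). Probe or stimulus: oleic acid at 100 µM to induce lipid droplet formation. Times: overnight treatment with compound plus oleate. Detection: Image-based BODIPY and DAPI two-channel analysis. Evaluation: percent inhibition of filter-corrected integrated lipid droplet intensity per well.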
zVAD death inh: L929 zVAD cell death inhibition; L929 zVAD necroptosis rescue, ATP luminescence, 24 h; with zVAD 60 µM; viability rescue, % at 10 µM; 220,000 compounds, 0.38% hits; AID 1377;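 active = activation, scaled between plate controls, above about 75%, limit read from the data; inactive = activation under that limit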;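 note: 0% = zVAD with DMSO and 100% = DMSO alone without zVAD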
RBBP9 inh: blocks human serine hydrolase RBBP9. recombinant RBBP9, FP-Rh probe fluorescence polarization. inhibition, % at 7.94 µM. 220,000 compounds, 0.2% hits. AID 1515;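 active = inhibition above the campaign mean of all tested compounds plus 3 SD, cut at about 14% in these data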;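 note: plate controls were DMSO wells with RBBP9 for no effect and wells lacking RBBP9 protein for full effect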
Target sequence (O75884 whole entry, looked up): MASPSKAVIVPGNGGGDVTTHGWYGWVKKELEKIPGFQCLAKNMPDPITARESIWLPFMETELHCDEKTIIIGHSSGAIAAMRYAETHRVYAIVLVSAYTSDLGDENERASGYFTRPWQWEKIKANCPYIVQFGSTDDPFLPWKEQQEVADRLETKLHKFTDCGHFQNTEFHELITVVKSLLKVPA
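Material: RBBP9 protein. Amount: RBBP9 at 2.5 µM in dispensed solution, before mixing. Schedule: 30 min then 45 min, 25 °C. Medium: Tris buffer pH 8.0, NaCl, Pluronic. Measured by: fluorescence polarization. Measure: percent inhibition from mP, scaled between DMSO and no-protein wells. Replication: one well per compound.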
Lipid drop inh: hepatic lipid droplet formation inhibition, confirmed | 870 compounds, 65% hits | AML12 mouse hepatocytes, BODIPY lipid droplet imaging; droplets induced with 100 µM oleic acid | inhibition, % at 5.2 µM | shares compounds with Hep lipid drop;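 active = inhibition of lipid droplet metric at least 50%, with more than 300 cells in each of four replicates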;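 note: plate controls were DMSO with oleic acid for no effect and 5 µM Triacsin-C for full effect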
AML12 tox img: AML12 hepatocyte cytotoxicity (counter-screen); shares compounds with Hep lipid drop; AML12 mouse hepatocytes, DAPI nuclear morphology cytotoxicity imaging; active compounds read high; cells fed 100 µM oleate overnight; z-score at 5 µM; 870 compounds, 3% hits; in the data active = z-score above about 6.3;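 note: compound exposure lasted overnight at 37 °C before fixation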
AML12 tox ATP: AML12 hepatocyte cytotoxicity, confirmed. AID 463219. shares compounds with Hep lipid drop. cytotoxicity, % at 50 µM. AML12 mouse hepatocyte viability, ATP luminescence; cells loaded with 100 µM oleic acid. 530 tested, under 10 active;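 active = cytotoxicity above 50% in each of four replicates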;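 note: compound exposure lasted overnight at 37 °C before the ATP read; 0% = DMSO-treated cells and 100% = wells with no cells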
* marks the source's active call; other numbers are inactive results; nt = no result given; ! = a repeat was not active.

SMILES	TNF necrop inh	Tb hexokinase	PfM18AAP inh	Hep lipid drop	zVAD death inh	RBBP9 inh	Lipid drop inh	AML12 tox img	AML12 tox ATP
O=c1ccc(-c2ccc([N+](=O)[O-])cc2)nn1-c1ccccc1	1	-9	-13	0	1	-6	nt	nt	nt
Cc1cc(=O)oc2cc(OCC(=O)NC3CCN(Cc4ccccc4)CC3)c(Cl)cc12	nt	nt	4	63*	nt	nt	13	-1.2	nt
COc1ccccc1NC(=O)C1CCN(C(=O)NCc2ccccc2)CC1	nt	nt	-2	51*	nt	nt	80*	-0.54	3
COC(=O)[C@@H]1C[C@H]1[C@@H](NC(=O)c1ccccc1)c1ccccc1	1	-6	-2	3	2	-4	nt	nt	nt
O=C(NCCO)c1cc2ccccc2cc1O	0	1	6	50*!	0	1	7	-0.75	nt
CC(C)n1c(O)c(N=NC(=O)C2COc3ccccc3O2)c2ccccc21 (stereo unspecified)	-2	-13	2	52*	0	-6	-1	-1.1	nt
CCCCOc1ccc(C(=O)Nc2cc(C)c(OCC(=O)N3CCOCC3)c(C)c2)cc1	-2	-16	-6	93*	0	-9	96*	0.34	45
CCC(=O)Nc1c2c(nn1-c1ccc(C)cc1)CS(=O)(=O)C2	nt	nt	3	57*	nt	nt	35	0.25	nt
Cc1[nH]c2ccccc2c1/C=N/Nc1ccccc1[N+](=O)[O-]	-5	-3	11	85*	0	-6	114*	0.4	nt
Cc1nnc(SCC(=O)Nc2cc(-c3cc(C)c(C)cc3C)nn2-c2ccccc2)s1	2	29	2	78*	1	-15	89*	-0.66	-7
CCc1ccc(NS(=O)(=O)c2cc3c(cc2C)n(C)c(=O)c(=O)n3C)cc1	nt	nt	4	51*	nt	nt	93*	-0.7	5
Cn1cccc1CNCC(O)c1ccccc1 (stereo unspecified)	nt	nt	15	nt	nt	nt	nt	nt	nt
COc1ccc(CCNC(=O)Cc2cccc(C(F)(F)F)c2)cc1OC	nt	nt	8	64*	nt	nt	84*	-1.3	12
COC(C[C@H](O)C[C@@H](O)COCc1ccccc1)OC	1	-16	nt	3	0	nt	nt	nt	nt
CC/C(=N/Nc1ccccc1Cl)c1cnnc(-c2ccccc2)n1	2	4	0	56*	nt	-2	75*	0.27	-10
COc1ccc(OC)c(C2C(C(=O)c3cccs3)=C(O)C(=O)N2c2cc(C)on2)c1 (stereo unspecified)	-1	-9	-3	-1	0	-4	nt	nt	nt
Cc1ncsc1CCC(=O)N1CCCC(C(=O)c2ccc3c(c2)OCO3)C1 (stereo unspecified)	2	-8	-5	-1	2	-12	nt	nt	nt
Cc1cc(C(=O)N[C@@H](c2ccccc2)[C@]2(C)C[C@H]2[C@@H](C)C(=O)Nc2ccc3ccccc3c2)no1	4	-2	0	96*	7	-19	101*	0.52	nt
Cc1cccc(-n2c(C)nc3cc(C(=O)N4CCOCC4)ccc32)c1	nt	nt	2	-3	nt	nt	nt	nt	nt
O=C(Nc1cccc(Br)c1)c1cccc(OC(=S)N2CCOCC2)c1	nt	nt	-8	59*	nt	nt	95*	0.95	19
CC(=O)c1ccc(N2CCCC2)c(F)c1	-1	-21	-7	53*	0	3	23	-0.96	nt
Nc1ccc2nc(Cc3ccccc3)[nH]c2c1	-6	-6	-3	54*	0	10	-11	0.2	nt
O=C1C(NS(=O)(=O)c2cccs2)=C(N2CCN(c3cccc(Cl)c3)CC2)C(=O)c2ccccc21	-6	-16	2	61*	0	6	112*	0.38	18
CC(C)NC(=O)CN1C(=O)c2cccc3cccc1c23	nt	nt	3	-7	nt	nt	nt	nt	nt
CCC/C(=N/Nc1ccc(Cl)cc1)c1cnnc(-c2ccccc2)n1	1	1	-13	nt	1	-9	nt	nt	nt
SMILES	TNF necrop inh	Tb hexokinase	PfM18AAP inh	Hep lipid drop	zVAD death inh	RBBP9 inh	Lipid drop inh	AML12 tox img	AML12 tox ATP
COc1cccc(C2(O)C(=O)Nc3ccccc32)c1 (stereo unspecified)	nt	nt	0	-9	nt	nt	nt	nt	nt
Cc1c(C(=O)Nc2cccc([N+](=O)[O-])c2)cnn1-c1ccccc1	nt	nt	-17	-1	nt	nt	nt	nt	nt
CC1(OC(=O)CCc2ccccc2)C(=O)C=C2C=C(c3ccc(C#N)cc3)N(CCc3c[nH]c4ccccc34)C=C2C1=O (stereo unspecified)	1	-26	nt	60*	1	nt	44	0.54	nt
CCOc1ccc2nc(NC(=O)CSc3nc4ccccc4c(=O)n3Cc3ccco3)sc2c1	4	-10	-11	57*	1	-1	106*	-0.69	14
CCN(CC(=O)Nc1ccc(OC)cc1)C(=O)CN1C(=O)NC(C)(c2ccc3ccccc3c2)C1=O (stereo unspecified)	nt	nt	4	-5	nt	nt	nt	nt	nt
CC1(C2CC(C(F)(F)F)n3nc(C(=O)O)cc3N2)CC1 (stereo unspecified)	1	-1	-2	10	8	-6	nt	nt	nt
O=[N+]([O-])c1ccc(-[n+]2nc(-c3ccccc3)nn2-c2ccccc2)cc1	nt	nt	1	87*	nt	nt	115*	-0.74	12
Cc1ccccc1N1C(=O)N(c2cccc(C(F)(F)F)c2)C2CS(=O)(=O)CC21 (stereo unspecified)	-2	10	-6	nt	-1	-11	nt	nt	nt
CCOC(=O)c1cc(-c2ccc(C)cc2)nc2nc(SC)[nH]c(=O)c12	0	-11	1	104*	1	10	107*	-0.18	nt
O=c1c(-c2ccco2)[n+]([O-])c2ccccc2n1OCc1c(F)cccc1F	4	-8	14	-6	0	5	nt	nt	nt
Cc1[nH]n(-c2ccccc2)c(=O)c1N=Nc1ccc(Cl)cc1	nt	nt	1	54*	nt	nt	51	0.57	nt
CCCN1C(=O)/C(=C2/C=Cc3ccccc3N2CC)SC1=S	-4	-3	3	85*	0	-6	105*	-0.13	13
CCOc1ccc(CCNC(=O)c2cccc(C#N)c2)cc1OCC	-1	-1	-10	-4	1	-10	nt	nt	nt
CCCN(CCC)C(=O)CSc1nc2n[nH]c(C)c2c(=N)n1-c1ccc(OCC)cc1	-5	-21	-5	nt	7	-4	nt	nt	nt
O=C(NN1CCN(Cc2ccccc2Cl)CC1)c1ccc(Br)cc1	-4	-1	0	-6	2	-4	nt	nt	nt
